Converted amounts (≈) assume the structure as drawn.
How the values were obtained:
Staphylococcus aureus [1] = test: Antimicrobial activity against intracellular hospital acquired methicillin-resistant Staphylococcus aureus ATCC 33591 infected in activated human THP-1 cells assessed as decrease in bacterial count from original inoculum at high compound concentration after 24 hrs at pH 7.4; assay type: functional
Procedure, shortened: (§1)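 THP-1 cells activated by 24-h culture with phorbol myristate acetate 2 mg/liter, then infected like unactivated THP-1. Cloxacillin dose range in mg/liter for 24 h. CFU per mg cell protein relative to the original inoculum, n = 3. Emin and Emax extrapolated from a Hill fit (slope 1), with EC50 as total drug; static concentration by graphical interpolation.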

Staphylococcus aureus [2] = test: Bacteriostatic activity against intracellular beta-lactamase negative methicillin-susceptible Staphylococcus aureus ATCC 25923 infected in activated human THP-1 cells assessed as decrease in bacterial growth after 24 hrs at pH 7.4; assay type: functional; procedure, shortened: as §1
[3] = Chemical stability of the compound assessed as compound remaining after 24 hrs PBS buffer by HPLC analysis at pH 5.5; assay type: physicochemical; details: read-out: Activity
Procedure, shortened: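 Drug at 50 mg/liter initial concentration incubated 24 h at 37°C in buffered medium at pH 7.4 or 5.5. Remaining drug measured by HPLC signal disappearance; mobile phase 25 mM phosphate buffer pH 6.7 with acetonitrile (75:25).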

Staphylococcus aureus [4] = test: Antimicrobial activity against beta-lactamase negative methicillin-susceptible Staphylococcus aureus ATCC 25923 infected in human THP-1 cells assessed as increase in bacterial count from original inoculum at low compound concentration after 24 hrs at pH 7.4; assay type: functional
Staphylococcus aureus [5] = test: Antimicrobial activity against hospital acquired methicillin-resistant Staphylococcus aureus ATCC 33591 infected in human THP-1 cells assessed as increase in bacterial count from original inoculum at low compound concentration after 24 hrs at pH 7.4; assay type: functional
Staphylococcus aureus [6] = test: Antimicrobial activity against beta-lactamase negative methicillin-susceptible Staphylococcus aureus ATCC 25923 infected in human THP-1 cells assessed as decrease in bacterial count from original inoculum at high compound concentration after 24 hrs at pH 7.4; assay type: functional
Staphylococcus aureus [7] = test: Antimicrobial activity against beta-lactamase negative methicillin-susceptible Staphylococcus aureus ATCC 25923 infected in human THP-1 cells assessed as decrease in bacterial growth after 24 hrs at pH 7.4; assay type: functional, organism-based; details: ATCC 25923, THP-1, 24 h
Staphylococcus aureus [8] = test: Bacteriostatic activity against beta-lactamase negative methicillin-susceptible Staphylococcus aureus ATCC 25923 infected in human THP-1 cells assessed as decrease in bacterial growth after 24 hrs at pH 7.4; assay type: functional
Staphylococcus aureus [9] = test: Bacteriostatic activity against hospital acquired methicillin-resistant Staphylococcus aureus ATCC 33591 infected in human THP-1 cells assessed as decrease in bacterial growth after 24 hrs at pH 7.4; assay type: functional
Procedure, shortened: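 THP-1 macrophages, unactivated, infected with MRSA ATCC 33591. Cloxacillin over a range of extracellular concentrations (mg/liter) with a 24-h exposure. CFU per mg cell protein as change from the original inoculum, n = 3. Hill equation fitted with slope factor 1; static concentration (no change from inoculum) read by graphical interpolation.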

Staphylococcus aureus [10] = test: Antimicrobial activity against hospital acquired methicillin-resistant Staphylococcus aureus N4120210 obtained from urinary tract infection patient by broth microdilution method at pH 7.4; assay type: functional; details: N4120210, Urine
Procedure, shortened: (§2)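 Minimal inhibitory concentration by broth microdilution at pH 7.4, read in mg/liter. The MRSA genotype was confirmed by mecA PCR, and the SCCmec subgroup was assigned by multiplex PCR.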

Staphylococcus aureus [11] = test: Antimicrobial activity against Panton-valentine leukocidin positive community acquired methicillin-resistant Staphylococcus aureus NRS192 obtained from patient with pneumonia and septic arthritis by broth microdilution method at pH 7.4; assay type: functional; procedure, shortened: as §2
Staphylococcus aureus [12] = test: Antimicrobial activity against beta-lactamase negative methicillin-susceptible Staphylococcus aureus ATCC 25923 by broth microdilution method at pH 5.5; assay type: functional
Staphylococcus aureus [13] = test: Antimicrobial activity against hospital acquired methicillin-resistant and vancomycin-intermediate Staphylococcus aureus NRS18 obtained from patient with wound, skin and soft tissue infection by broth microdilution method at pH 5.5; assay type: functional
Staphylococcus aureus [14] = test: Antimicrobial activity against hospital acquired methicillin-resistant and vancomycin-intermediate Staphylococcus aureus NRS126 obtained from patient with bloodstream infection by broth microdilution method at pH 5.5; assay type: functional
Staphylococcus aureus [15] = test: Antimicrobial activity against hospital acquired methicillin-resistant and […] Staphylococcus aureus VRS2 obtained from patient with wound, skin and soft tissue infection by broth microdilution method at pH 5.5; assay type: functional
Staphylococcus aureus [16] = test: Antimicrobial activity against hospital acquired methicillin-resistant Staphylococcus aureus N4120210 obtained from urinary tract infection of patient infected in human THP-1 cells assessed as increase in bacterial count from original inoculum at low compound concentration after 24 hrs at pH 5.5; assay type: functional, Urine
Procedure, shortened: (§3)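 Bacteria phagocytosed by unactivated human THP-1 macrophages, then incubated 24 h with extracellular antibiotic at about 0.01× to 100× the pH 5.5 broth MIC. CFU per mg cell protein counted against the original inoculum, n = 3. A Hill-equation fit (slope factor 1) gave Emin and Emax, extrapolated to infinitely low and high concentration, and EC50. Static concentration was graphically interpolated.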

Staphylococcus aureus [17] = test: Antimicrobial activity against hospital acquired methicillin-resistant and vancomycin-intermediate Staphylococcus aureus NRS126 obtained from bloodstream infection of patient infected in human THP-1 cells assessed as decrease in bacterial count from original inoculum at high compound concentration after 24 hrs at pH 5.5; assay type: functional; procedure, shortened: as §3
Staphylococcus aureus [18] = test: Antimicrobial activity against beta-lactamase negative methicillin-susceptible Staphylococcus aureus ATCC 25923 infected in human THP-1 cells assessed as decrease in bacterial growth after 24 hrs at pH 5.5; assay type: functional, organism-based; details: ATCC 25923, THP-1, 24 h; procedure, shortened: as §3
Staphylococcus aureus [19] = test: Antimicrobial activity against constitutive beta-lactamase negative methicillin-resistant Staphylococcus aureus COL NRS100 infected in human THP-1 cells assessed as decrease in bacterial growth after 24 hrs at pH 5.5; assay type: functional, organism-based; details: COL NRS100, THP-1, 24 h; procedure, shortened: as §3
Staphylococcus aureus [20] = test: Antimicrobial activity against hospital acquired methicillin-resistant Staphylococcus aureus N4120032 obtained from wound infection opf patient infected in human THP-1 cells assessed as decrease in bacterial growth after 24 hrs at pH 5.5; assay type: functional, organism-based; details: N4120032, THP-1, 24 h; procedure, shortened: as §3
Staphylococcus aureus [21] = test: Bacteriostatic activity against Panton-valentine leukocidin positive community acquired methicillin-resistant Staphylococcus aureus NRS192 infected in human THP-1 cells assessed as decrease in bacterial growth after 24 hrs at pH 5.5; assay type: functional
Procedure, shortened: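 Human THP-1 macrophages infected with each S. aureus strain. Cloxacillin added extracellularly at about 0.01× to 100× the broth MIC measured at pH 5.5, with gentamicin 0.5 mg/liter to stop extracellular growth. Incubated 24 h. CFU counted per mg cell protein as change from the post-phagocytosis inoculum, n = 3. Emin, Emax and EC50 from a Hill fit; static concentration by graphical interpolation.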

Staphylococcus aureus [22] = test: Antimicrobial activity against intracellular beta-lactamase negative methicillin-susceptible Staphylococcus aureus ATCC 25923 infected in activated human THP-1 cells assessed as decrease in bacterial count from original inoculum at high compound concentration after 24 hrs at pH 7.4; assay type: functional

Cc1onc(-c2ccccc2Cl)c1C(=O)N[C@@H]1C(=O)N2[C@@H]1SC(C)(C)[C@@H]2C(=O)O [CLOXACILLIN]
log10cfu (Staphylococcus aureus [1]): 0.7
Activity (Staphylococcus aureus [2]): 1.3 mg/L
remaining at 24 h [3]: 93.3%
log10cfu (Staphylococcus aureus [4]): 1.79
log10cfu (Staphylococcus aureus [5]): 2.27
log10cfu (Staphylococcus aureus [6]): 0.77
EC50 (Staphylococcus aureus [7]): 0.27 µg/mL (≈ 0.619 µM)
Activity (Staphylococcus aureus [8]): 0.6 mg/L
Activity (Staphylococcus aureus [9]): 0.9 mg/L
MIC (Staphylococcus aureus [10]): 2 µg/mL (≈ 4.59 µM)
MIC (Staphylococcus aureus [11]): 1 µg/mL (≈ 2.29 µM)
MIC (Staphylococcus aureus [12]): 0.06 µg/mL (≈ 0.138 µM)
MIC (Staphylococcus aureus [13]): 0.06 µg/mL (≈ 0.138 µM)
MIC (Staphylococcus aureus [14]): 0.06 µg/mL (≈ 0.138 µM)
MIC (Staphylococcus aureus [15]): 0.06 µg/mL (≈ 0.138 µM)
log10cfu (Staphylococcus aureus [16]): 2.6
log10cfu (Staphylococcus aureus [17]): 0.69
EC50 (Staphylococcus aureus [18]): 4.44 ×MIC
EC50 (Staphylococcus aureus [19]): 2.74 ×MIC
EC50 (Staphylococcus aureus [20]): 9.26 ×MIC
Activity (Staphylococcus aureus [21]): 16.6 ×MIC
log10cfu (Staphylococcus aureus [22]): 0.9
